We go through five compounds from ChEMBL document CHEMBL1156500, “Characterization of the metabolic activation of hepatitis C virus nucleoside inhibitor beta-D-2'-Deoxy-2'-fluoro-2'-C-methylcytidine (PSI-6130) and identification of a novel active 5'-triphosphate species” (J Biol Chem, 2007).

Series [1] concerns Hepatitis C virus. As to the kind of experiment: Antiviral activity against HCV 1b Con1 in 2209-23 cells upto 100 uM after 72 hrs by luciferase based replicon assay. Type of series: functional, organism-based. As to conditions: Hepacivirus hominis, genotype 1b Con 1. The procedure, abridged: (§1)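 Huh7-derived 2209-23 cells carrying a bicistronic genotype 1b Con1 subgenomic HCV replicon with a Renilla luciferase reporter of RNA replication. Cells were exposed to compound for 72 h, and dose-dependent reduction of luciferase activity was measured to give IC50.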
On the technique in general: A replicon is a self-replicating genome or part of one, used to study replication in cells.

Series [2] relates to Hepatitis C virus. As to the kind of experiment: Antiviral activity against HCV 1b Con1 in 2209-23 cells after 72 hrs by luciferase based replicon assay. In kind it is functional, organism-based, Hepacivirus hominis. Particulars: genotype 1b Con 1, 2209-23, 72 h. The procedure, abridged: as §1
The subject of series [3] is Hepatitis C virus. As to the kind of experiment: Inhibition of RNA synthesis activity of […]. Also on record: species or system Hepatitis C virus subtype 1b, Con1. As to conditions: for IC50: Hepatitis C virus; for IC50 / Km: Con1; for Km: Hepatitis C virus subtype 1b.
For series [4], the system named is Hepatitis C virus. As to the kind of experiment: Inhibition of RNA synthesis activity of […] 1b Con1 replicase. The arrangement: species or system Hepatitis C virus subtype 1b. The procedure, abridged: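 Membrane-associated native replication complexes were isolated from 2209-23 replicon cells, with 20 μl reactions. One format used 2.5×10^6 cell equivalents for 60 min. The other used 3.1×10^6 cell equivalents for 90 min in 50 mM HEPES pH 7.5, 5 mM MgCl2, actinomycin D, 1 mM ATP/GTP/CTP, 0.4 μM [α-33P]UTP and a creatine phosphate regeneration system.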

In series [5] the test system is Hepatocyte. Briefly: Drug uptake in human hepatocyte assessed as time needed for triphosphate to be reduced to half of maximum level. Type of series: ADME, cell-based, Liver. Particulars: hepatocytes. The procedure, abridged: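 Hepatocytes from 4 donors were loaded for 24 h with 2 μM 3H-drug (10 μCi/ml), washed, and placed in drug-free medium. Duplicate samples were taken 0–72 h later and analysed for triphosphates by radio-HPLC. Half-life came from a single-phase exponential decay fit, mean ± S.D. (n = 4).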

The structures appear in SMILES notation. Calls of active or inactive are those of the source. The rule behind the calls is not given here.

As a reminder, the IC50 is the concentration at which inhibition is half-maximal. A lower IC50 goes with greater potency. `C[C@@]1(F)[C@H](O)[C@@H](CO)O[C@H]1n1ccc(=O)[nH]c1=O`: the outcome in series [1] was inactive. The same compound showed a half-inhibitory concentration (IC50) in series [2] of over 100 µM.

Usually Ki stands for the dissociation constant of the complex between target and ligand, obtained from inhibition or displacement. A low value points to higher affinity. In series [3], `C[C@@]1(F)[C@H](O)[C@@H](COP(=O)(O)OP(=O)(O)OP(=O)(O)O)O[C@H]1n1ccc(=O)[nH]c1=O` [GS-461203] returned a Ki of 0.141 µM and an IC50 of 0.52 µM. It took 1.19 µM to reach half-maximal inhibition in series [4] (IC50).

For orientation: Km means the substrate concentration at which the rate is half of its maximum. `O=c1ccn([C@@H]2O[C@H](COP(=O)(O)OP(=O)(O)OP(=O)(O)O)[C@@H](O)[C@H]2O)c(=O)[nH]1`: in series [3], the Michaelis constant (Km) is 0.37 µM.

Consider `C[C@@]1(F)[C@H](O)[C@@H](COP(=O)(O)OP(=O)(O)OP(=O)(O)O)O[C@H]1n1ccc(N)nc1=O` [PSI-6130-TP], for which, in series [3], the Ki came to 0.023 µM and the 50% inhibitory concentration (IC50) is 0.13 µM. Further, the t1/2 in series [5] came out at 4.7 h. The concentration for half-maximal inhibition (IC50) in series [4] was found to be 0.34 µM.

With `Nc1ccn([C@@H]2O[C@H](COP(=O)(O)OP(=O)(O)OP(=O)(O)O)[C@@H](O)[C@H]2O)c(=O)n1`, the Km in series [3] is 0.22 µM.
